ChEMBL document CHEMBL1156412, “Absolute stereostructures of three new sesquiterpenes from the fruit of Alpinia oxyphylla with inhibitory effects on nitric oxide production and degranulation in RBL-2H3 cells” (J Nat Prod, 2002)

What was measured:
[1] = test system: RBL-2H3; experiment: Inhibition of rat RBL2H3 cell degranulation assessed as inhibition of beta-hexosamidase release at 100 uM after 10 mins by microplate reader assay relative to control; format: functional; settings: RBL-2H3, 10 min
Procedure, shortened: (§1)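 RBL-2H3 cells, 2 × 10^5/well, sensitized overnight with 0.45 µg/mL anti-DNP IgE. Cells washed, then held in Siraganian buffer (pH 7.2, glucose, CaCl2, 0.1% BSA). Sample (0.1% DMSO final) added for 10 min, then DNP-BSA (10 µg/mL final) for 10 min at 37 °C. Supernatant β-hexosaminidase assayed on 1 mM p-nitrophenyl-N-acetyl-β-D-glucosaminide, pH 4.5, 1 h, 405 nm. Inhibition corrected for blank and spontaneous release; N=4.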

[2] = Cytotoxicity against ddY mouse macrophages after 20 hrs by MTT assay; format: cell-based; settings: macrophage
Procedure, shortened: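 Peritoneal exudate macrophages from male ddY mice (adherent after 1 h preculture, >95% macrophages) in RPMI 1640 with 5% FCS. Exposed to 10 µg/mL LPS plus test compound, 0.5% DMSO final, for 20 h. MTT then added for 4 h. Formazan dissolved in 2-propanol/0.04 M HCl and read at 570 nm (reference 655 nm).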

[3] = test system: Macrophage; experiment: Inhibition of LPS-induced NO production in ddY mouse macrophages assessed as nitrite accumulation at 3 uM after 20 hrs by Griess reagent method relative to control
[4] = test system: Macrophage; experiment: Inhibition of LPS-induced NO production in ddY mouse macrophages assessed as […] accumulation after 20 hrs by Griess reagent method; format: functional, cell-based
Procedure, shortened: (§2)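 Adherent peritoneal macrophages from male ddY mice, 5 × 10^5 cells/well, in RPMI 1640 with 5% FCS. Cultured 20 h with 10 µg/mL LPS and compound (3-100 µM, 0.5% DMSO final). Nitrite in the medium measured with Griess reagent. Inhibition % = (A−B)/(A−C)×100 against LPS-only and unstimulated wells. N=4; IC50 determined graphically.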

[5] = test system: RBL-2H3; experiment: Inhibition of rat RBL2H3 cell degranulation assessed as inhibition of beta-hexosamidase release at 10 uM after 10 mins by microplate reader assay relative to control; format: functional; settings: RBL-2H3, 10 min; procedure, shortened: as §1
[6] = test system: Macrophage; experiment: Inhibition of LPS-induced NO production in ddY mouse macrophages assessed as […] accumulation at 30 uM after 20 hrs by Griess reagent method relative to control; format: functional; procedure, shortened: as §2
[7] = test system: Macrophage; experiment: Inhibition of LPS-induced NO production in ddY mouse macrophages assessed as […] accumulation at 10 uM after 20 hrs by Griess reagent method relative to control; format: functional; procedure, shortened: as §2
[8] = test system: Macrophage; experiment: Inhibition of LPS-induced NO production in ddY mouse macrophages assessed as […] accumulation at 100 uM after 20 hrs by Griess reagent method relative to control; format: functional; procedure, shortened: as §2
[9] = test system: RBL-2H3; experiment: Inhibition of rat RBL2H3 cell degranulation assessed as inhibition of beta-hexosamidase release at 30 uM after 10 mins by microplate reader assay relative to control; format: functional; settings: RBL-2H3, 10 min; procedure, shortened: as §1
[10] = test system: RBL-2H3; experiment: Inhibition of rat RBL2H3 cell degranulation assessed as inhibition of beta-hexosamidase release after 10 mins by microplate reader assay; format: functional, cell-based; settings: RBL-2H3, 10 min; procedure, shortened: as §1

SMILES | IC50 [4] | IC50 [10] | inhibition at 100 µM [1] | Activity [2] | inhibition at 3 µM [3] | inhibition at 10 µM [5] | inhibition at 30 µM [6] | inhibition at 10 µM [7] | inhibition at 100 µM [8] | inhibition at 30 µM [9]
C=C1CC[C@H]2C(C)(C)CCC[C@]2(C)[C@H]1C/C=C(/C=O)CC=O | 22 µM | – | 42% | Toxic | -4.7% | -0.9% | 68.1% | 9.3% | 95.6% | 13.1%
C=C(C)[C@@H]1CC=C2[C@@H](O)CC[C@@H](C)[C@]2(C)C1 | 48 µM | – | -8% | – | 5.8% | -5% | 31% | 1.8% | 65.3% | -9.2%
C=C(C)[C@@H]1CC[C@@]2(C)CCC[C@@](C)(O)[C@@H]2C1 | 39 µM | – | 11.9% | – | 2.5% | 2.9% | 42.2% | 19.2% | 73.3% | 4.4%
COc1cc(/C=C/C(=O)CC(=O)/C=C/c2ccc(O)c(OC)c2)ccc1O [CURCUMIN] | – | 3 µM | 62.6% | – | – | – | – | – | – | 14.2%
C=C(C)[C@@H]1CC[C@@]2(C)CC[C@@H](O)C(=C)C2C1 (some centres not stated) [ISOCYPEROL] | 21 µM | – | -28.9% | – | 10.3% | -5.3% | 64.4% | 23.9% | 96.8% | -11.9%
COc1cc(O)c2c(=O)c(O)c(-c3ccccc3)oc2c1 [IZALPININ] | > 30 µM | – | 27.5% | Toxic | 6.3% | 1.6% | 13.4% | 14.6% | 41.5% | 8.7%
O=c1cc(-c2ccc(O)c(O)c2)oc2cc(O)cc(O)c12 [LUTEOLIN] | – | 82 µM | – | – | – | – | – | – | – | –
C=C(C)[C@@H]1CCC2=CC(=O)C[C@@H](C)[C@]2(C)C1 [NOOTKATONE] | 34 µM | – | 25.8% | – | -6.2% | 2% | 44.8% | 10.7% | 86.9% | 8.2%
CC(C)[C@@H]1CCC(=O)C2=C1[C@H](O)[C@](C)(O)CC2 [OXYPHYLLENODIOL A] | 28 µM | – | 1.7% | – | 11.8% | 1.1% | 52.5% | 16.9% | 102% | 0.4%
C=C(C)[C@@H]1CC[C@@]2(O)[C@@H](O)CC[C@@H](C)[C@]2(C)C1 [OXYPHYLLOL C] | – | – | 8.2% | – | – | -1.1% | – | – | – | 2.4%

Continued, in another order:

IC50 [4] | IC50 [10] | SMILES | inhibition at 100 µM [1] | Activity [2] | inhibition at 3 µM [3] | inhibition at 10 µM [5] | inhibition at 30 µM [6] | inhibition at 10 µM [7] | inhibition at 100 µM [8] | inhibition at 30 µM [9]
> 100 µM | – | CC(C)[C@H]1CCC(=O)C2=C1[C@H](O)[C@](C)(O)CC2 [OXYPHYLLENODIOL B] | -3.1% | – | -4.2% | -4.3% | 19.6% | -0.4% | 40.1% | -3.3%
35 µM | – | C[C@@]12CCC(=O)C=C1[C@@](C)(O)[C@H](O)CC2 [OXYPHYLLENONE A] | -4.7% | – | 1.6% | -3.3% | 43% | -2.9% | 85.7% | -4.5%
> 100 µM | – | C[C@@]12CCC(=O)C=C1[C@](C)(O)[C@H](O)CC2 [OXYPHYLLENONE B] | -1.8% | – | -8.1% | -0.8% | 19.2% | 0.4% | 41.2% | -1.3%
42 µM | – | C=C(C)[C@H]1C=C2[C@](C)(CCC[C@@]2(C)O)CC1 [OXYPHYLLOL A] | -24% | – | 12.5% | -8.3% | 40.4% | 19.3% | 74.2% | -15.1%
23 µM | 49 µM | COc1cc(O)c2c(=O)cc(-c3ccccc3)oc2c1 [TECHTOCHRYSIN] | 75.1% | Toxic | -0.1% | 11.9% | 60.6% | 19.2% | 87.6% | 40.8%
28 µM | – | CNC(=N)NCCC[C@H](N)C(=O)O [TILARGININE] | – | – | 2% | – | 52.3% | 17.7% | 79.2% | –
